Tcruzi prolif: T. cruzi intracellular proliferation inhibitors, primary screen, cell-based, beta-gal Tulahuen parasites, NIH3T3 host, luminescence | 77,000 tested, 5.9% active | T. cruzi beta-gal in NIH3T3, GalScreen luminescence, 90 h | inhibition, % at 8.34 µM;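 active = mean inhibition above about 93%, with at least 55% of replicates each passing it, limit read from the data, passing the limit was not always enough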
Pf Dd2 inh: P. falciparum Dd2 growth inhibitors, primary screen, SYBR Green fluorescence, single dose replicates; AID 1159554, 2015; activity change, % at 10 µM; 94,000 tested, 2.3% active; 72 h; stronger effect = lower value; in the data active = activity change below about -80%
KDM4C inh: inhibitors of GASC-1 (KDM4C) histone demethylase, primary screen, biochemical, single concentration HTS; Lysine-specific demethylase 4C (Homo sapiens), Q9H3R0; GST-KDM4C 2-372, H3K9me3 peptide, LANCE TR-FRET; inhibition, % at 12.5 µM; 96,000 tested, 0.15% active;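 active = mean replicate inhibition above about 25%, with at least 55% of replicates also reaching it, limit read from the data, passing the limit was not always enough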
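System: N-terminal GST-fused human GASC-1 (KDM4C) fragment, residues 2-372; amount: enzyme final amount 10 nM; incubation: reaction 30 min RT, detection step 1 h RT; medium: HEPES buffer, pH 7.5, plus ascorbate; technique: LANCE TR-FRET, Eu antibody, ULight-streptavidin, EDTA, ex 340 nm, em 618/671 nm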
IDH1 mut inh: inhibitors of IDH1 R132H reductase, primary screen, biochemical, plate reader, single point | diaphorase/resazurin fluorescence, 60 min | Isocitrate dehydrogenase [NADP] cytoplasmic (Homo sapiens), O75874 | AID 624101, 2012 | inhibition, % at 10 µM | 70,000 tested, 0.18% active; in the data active = inhibition above about 34%
Target sequence (O75874 whole entry R132H): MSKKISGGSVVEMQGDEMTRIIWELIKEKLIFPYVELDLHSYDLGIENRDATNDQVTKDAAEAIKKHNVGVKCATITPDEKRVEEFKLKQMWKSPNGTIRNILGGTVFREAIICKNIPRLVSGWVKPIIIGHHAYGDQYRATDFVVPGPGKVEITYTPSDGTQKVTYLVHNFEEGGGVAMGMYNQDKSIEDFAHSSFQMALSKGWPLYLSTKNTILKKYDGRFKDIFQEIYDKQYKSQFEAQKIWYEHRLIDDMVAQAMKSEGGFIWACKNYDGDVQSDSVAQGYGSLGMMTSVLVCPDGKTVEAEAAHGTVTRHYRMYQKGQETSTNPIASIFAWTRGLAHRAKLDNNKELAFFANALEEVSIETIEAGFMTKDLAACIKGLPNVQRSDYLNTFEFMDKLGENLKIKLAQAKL
Large screens that a line does not name were inactive. A selection: hits, their analogues and other compounds. The true share with any hit is near 5.8%.

O=C(C1CCCC1)N1CC(=O)N2[C@@H](CO)[C@H](c3ccc(C#CCc4ccccc4)cc3)[C@@H]2C1	Pf Dd2 inh -92.9 (no result: Tcruzi prolif, IDH1 mut inh)
CN(C)C(=O)[C@H]1[C@H](CO)[C@H]2Cn3c(ccc(-c4ccc(F)cc4)c3=O)[C@@H]1N2CCc1ccccc1	none (no result: IDH1 mut inh)
C/C=C/c1ccc2c(c1)O[C@@H](CN(C)Cc1ccc(C(=O)O)cc1)[C@@H](C)CN([C@@H](C)CO)S2(=O)=O	none (no result: Tcruzi prolif)
CO[C@H]1CN(C)C(=O)c2cc(NC(=O)c3ccccc3F)ccc2OC[C@H](C)N(C(=O)c2ccccc2F)C[C@H]1C	Pf Dd2 inh -87
C[C@@H]1CCCCO[C@H](CN(C)C(=O)Nc2ccc(F)cc2)[C@H](C)CN([C@H](C)CO)C(=O)c2cc(NS(=O)(=O)c3ccccc3)ccc2O1	Pf Dd2 inh -91
N#Cc1ccc(-c2ccc([C@@H]3[C@@H]4CN(C(=O)Nc5ccc6c(c5)OCO6)C[C@H]3N4)cc2)cc1	Pf Dd2 inh -87 (no result: Tcruzi prolif, IDH1 mut inh)
C[C@H](CO)N1C[C@H](C)[C@@H](CN(C)Cc2ccc(C(F)(F)F)cc2)OCCCC[C@H](C)Oc2ccc(NC(=O)Nc3ccc(C(F)(F)F)cc3)cc2C1=O	none (no result: IDH1 mut inh)
CC(C)NC(=O)Nc1ccc2c(c1)CC(=O)N([C@@H](C)CO)C[C@@H](C)[C@H](CN(C)Cc1ccncc1)O2	IDH1 mut inh 43.0 (no result: Tcruzi prolif)
Cc1ccccc1-c1ccc2c(c1)O[C@@H](CN(C)Cc1ccncc1)[C@H](C)CN([C@H](C)CO)S2(=O)=O	Pf Dd2 inh -88.0
N#Cc1cccc(-c2ccc3c(c2)[C@H]2[C@H](CCN2Cc2ccncc2)[C@@H](CO)N3)c1	Pf Dd2 inh -88.6 (no result: Tcruzi prolif, IDH1 mut inh)
C[C@H]1CN([C@@H](C)CO)C(=O)c2cc(NS(=O)(=O)c3ccc(F)cc3)ccc2O[C@@H]1CN(C)S(C)(=O)=O	none
CN(C)C(=O)c1cccc(-c2ccc([C@H]3[C@H](CO)N4CCCCN(S(C)(=O)=O)C[C@@H]34)cc2)c1	none (no result: IDH1 mut inh)
COc1ccc2c3c([nH]c2c1)[C@H](CO)N(C(=O)c1cccc(F)c1)CC31CN(C(=O)CC2CC2)C1	none (no result: Tcruzi prolif, IDH1 mut inh)
N#C[C@H]1[C@H](c2ccc(C#CCC3CCCC3)cc2)[C@H](CO)N1C(=O)c1ccccn1	Tcruzi prolif 104 (no result: IDH1 mut inh)
CCNC(=O)Nc1ccc2c(c1)C(=O)N(C)[C@@H]1CC[C@@H](CC(=O)NCCOC)O[C@H]1CO2	none (no result: IDH1 mut inh)
C[C@H](CO)N1C[C@H](C)[C@@H](CN(C)Cc2cccc(C(=O)Nc3ccccc3N)c2)OCc2ccccc2-c2c(n(C)c3ccccc23)C1=O	Pf Dd2 inh -91 (no result: Tcruzi prolif, IDH1 mut inh)
CC=Cc1ccc2n(c1=O)C[C@H]1[C@H](CO)[C@@H](C(=O)N3CCN(C)CC3)N(Cc3ccccc3OC)[C@@H]21 (mixture of isomers)	none (no result: IDH1 mut inh)
C[C@@H]1CN([C@H](C)CO)C(=O)c2cccc(NC(=O)CCCCCC(=O)Nc3ccccc3N)c2O[C@@H]1CN(C)Cc1ccc(Oc2ccccc2)cc1	Pf Dd2 inh -90.6 (no result: Tcruzi prolif)
C[C@@H]1CN([C@@H](C)CO)C(=O)c2cc(-c3cncnc3)cnc2O[C@H]1CN(C)C(=O)Cc1ccccc1	none (no result: Tcruzi prolif)
C[C@H](CO)N1C[C@H](C)[C@H](CN(C)S(=O)(=O)c2ccc(Cl)cc2)OCc2ccccc2-c2c(n(C)c3ccccc23)C1=O	Pf Dd2 inh -93.6 (no result: Tcruzi prolif, KDM4C inh, IDH1 mut inh)
CN1C(=O)c2cc(NC(=O)c3cccs3)ccc2OC[C@@H]2O[C@@H](CC(=O)N3CCCCC3)CC[C@@H]21	none (no result: IDH1 mut inh)
CCCN(C)C[C@H]1OCCCC[C@@H](C)Oc2ccc(NC(=O)Cc3ccccc3)cc2C(=O)N([C@H](C)CO)C[C@H]1C	none
C[C@@H]1CN([C@H](C)CO)C(=O)c2cc(NC(=O)Cc3ccccc3)ccc2O[C@@H](C)CCCCO[C@@H]1CN(C)S(=O)(=O)c1ccc(F)cc1	Pf Dd2 inh -88.8
CCCNC(=O)N1CCC2(CC1)CN(Cc1cccc(F)c1)[C@H](CO)c1[nH]c3cc(OC)ccc3c12	Pf Dd2 inh -83 (no result: Tcruzi prolif, IDH1 mut inh)
COc1ccc(CN(C)C[C@@H]2Oc3c(NC(=O)C4CCCCC4)cccc3C(=O)N([C@H](C)CO)C[C@H]2C)cc1	none (no result: IDH1 mut inh)
COc1ccc(S(=O)(=O)N(C)C[C@@H]2OCCCC[C@H](C)Oc3ccc(NC(=O)Nc4ccc5c(c4)OCO5)cc3C(=O)N([C@H](C)CO)C[C@H]2C)cc1	Pf Dd2 inh -82.0
C[C@@H]1CN([C@@H](C)CO)C(=O)Cc2cc(NC(=O)C3CCCCC3)ccc2O[C@H]1CN(C)Cc1ccncc1	IDH1 mut inh 45.8
CN1C[C@H](O)COC[C@H]2O[C@@H](CC(=O)NC3CCC3)CC[C@@H]21	none (no result: IDH1 mut inh)
C[C@H]1CN([C@@H](C)CO)C(=O)c2cccc(NC(=O)CCCCCC(=O)Nc3ccccc3N)c2O[C@@H]1CN(C)Cc1ccc(Oc2ccccc2)cc1	Pf Dd2 inh -81.6 (no result: Tcruzi prolif)
C[C@@H]1CN([C@@H](C)CO)C(=O)c2cccc(NC(=O)CCCCCC(=O)Nc3ccccc3N)c2O[C@@H]1CN(C)Cc1ccc(Oc2ccccc2)cc1	Pf Dd2 inh -91.0 (no result: Tcruzi prolif, IDH1 mut inh)
C[C@@H]1CN([C@@H](C)CO)C(=O)c2cccc(NC(=O)Nc3ccc(C(F)(F)F)cc3)c2O[C@@H]1CN(C)Cc1ccc(C(=O)Nc2ccccc2N)cc1	Pf Dd2 inh -91 (no result: Tcruzi prolif, IDH1 mut inh)
C[C@@H]1CCCCO[C@H](CN(C)Cc2ccncc2)[C@H](C)CN([C@H](C)CO)C(=O)c2cc(NC(=O)Nc3ccc(C(F)(F)F)cc3)ccc2O1	Pf Dd2 inh -84 (no result: IDH1 mut inh)
C[C@H](CO)N1C[C@H](C)[C@H](CN(C)C(=O)Nc2cccc(Cl)c2Cl)OCc2ccccc2-c2c(n(C)c3ccccc23)C1=O	none (no result: Tcruzi prolif, IDH1 mut inh)
CCn1c(SCC(=O)Nc2ccc(C)cc2)nc2ccc(I)cc2c1=O	none (no result: Tcruzi prolif, Pf Dd2 inh, KDM4C inh)
COc1ccc(S(=O)(=O)Nc2ccc3c(c2)C(=O)N([C@H](C)CO)C[C@H](C)[C@H](CN(C)C(=O)NC(C)C)OCCCC[C@H](C)O3)cc1	none (no result: Pf Dd2 inh)
CCCNC(=O)N(C)C[C@H]1Oc2ncc(C#CCC3CCCC3)cc2C(=O)N([C@@H](C)CO)C[C@H]1C	none (no result: IDH1 mut inh)
C[C@@H]1CCCCO[C@H](CN(C)C(=O)Nc2ccc(F)cc2)[C@@H](C)CN([C@@H](C)CO)C(=O)c2cc(NS(=O)(=O)c3ccc(Cl)cc3)ccc2O1	Pf Dd2 inh -87 (no result: Tcruzi prolif, IDH1 mut inh)

Screens as filed in PubChem.
